According to ChEMBL document CHEMBL1128693, “Novel cytotoxic 3'-(tert-butyl) 3'-dephenyl analogs of paclitaxel and docetaxel” (J Med Chem, 1995):
pEC50: −log10 of the molar value. In brackets after ≈: the same amount, converted by molar mass.

How the values were obtained:
[1] = Water solubility of the compound; format: ADME; conditions: read-out: S
How it was run: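 Aqueous solubility by HPLC on a phenyl column. Mobile phases were 50% methanol/water and acetonitrile. The standard curve came from about 0.5 mg sample in 1 mL methanol with serial dilutions, plotting concentration against HPLC peak area. For samples, about 0.4 mg was placed in 9 mL water and sonicated 15 min in a cold-water bath.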

[2] = system: B16; assay: The compound was tested for Cytotoxic concentration against B16 melanoma cells relative to paclitaxel; format: functional; conditions: Mus musculus, B16, read-out: ED50
[3] = system: B16; assay: The compound was tested for Cytotoxic concentration against B16 melanoma cells.; format: functional; conditions: Mus musculus, B16, read-out: ED50
[4] = Water solubility relative to Paclitaxel solubility; format: ADME; conditions: buffer
How it was run: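 Solubility in water by HPLC on a phenyl column: mobile phase A, 50% methanol/50% water; mobile phase B, acetonitrile. About 0.4 mg compound placed in 9 mL water in a 10 mL volumetric flask, sonicated 15 min in cold water. Quantified against a methanol standard curve (about 0.5 mg/mL serially diluted) of concentration vs HPLC peak area. Reported in µg/mL and as a ratio to paclitaxel solubility.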

[5] = target: T1, Tubulin (Bos taurus) (UniProt Q6B856+Q862L2+Q862F3); assay: Promotion of tubulin polymerization
[6] = target: T1, Tubulin (Bos taurus); assay: ED50 relative to paclitaxel in promoting tubulin polymerization
[7] = Ratio of ED50 in microtubule assembly in presence of paclitaxel to only compound; format: functional
How it was run: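 Bovine brain tubulin purified by three temperature-dependent assembly-disassembly cycles plus phosphocellulose-biogel P-10 chromatography, cleared at 27000g for 10 min. Varied compound levels incubated with 10 μM tubulin and 0.5 mM GTP in PEM buffer (0.1 M Pipes pH 6.9, 1 mM MgSO₄, 1 mM EGTA), 37 °C, 15 min. Spun at 40000g for 4 min; supernatant protein by Bradford. […] Ratio against paclitaxel ED50.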

Row | Structure (SMILES) | solubility [1] | Ratio [4] | ED50 [5] | ED50 [6] | pEC50 [2] | pEC50 [3] | Ratio [7]
1 | CC(=O)O[C@@]12CO[C@@H]1C[C@H](O)[C@@]1(C)C(=O)[C@H](O)C3=C(C)[C@@H](OC(=O)[C@H](O)[C@@H](NC(=O)OC(C)(C)C)C(C)(C)C)C[C@@](O)([C@@H](OC(=O)c4ccccc4)[C@H]21)C3(C)C | 0.028 mg/mL (≈ 35.5 µM) | 93 | 0.35 µM | 0.93 µM | 7.50 | 7.90 | 
2 | CC(=O)O[C@@]12CO[C@@H]1C[C@H](O)[C@@]1(C)C(=O)[C@H](O)C3=C(C)[C@@H](OC(=O)[C@H](O)[C@@H](/N=C(/S)NC(C)(C)C)C(C)(C)C)C[C@@](O)([C@@H](OC(=O)c4ccccc4)[C@H]21)C3(C)C |  |  | 3.2 µM | 0.9 µM | 7.61 | < 6.00 | 3.6
3 | CC(=O)O[C@@]12CO[C@@H]1C[C@H](O)[C@@]1(C)C(=O)[C@H](O)C3=C(C)[C@@H](OC(=O)[C@H](O)[C@@H](NC(=O)OCC(C)C)C(C)(C)C)C[C@@](O)([C@@H](OC(=O)c4ccccc4)[C@H]21)C3(C)C | 0.028 mg/mL (≈ 35.5 µM) | 93 | 0.5 µM | 0.93 µM |  |  | 
4 | CC(=O)O[C@@]12CO[C@@H]1C[C@H](O)[C@@]1(C)C(=O)[C@H](O)C3=C(C)[C@@H](OC(=O)[C@H](O)[C@@H](NC(=O)Oc4ccccc4)C(C)(C)C)C[C@@](O)([C@@H](OC(=O)c4ccccc4)[C@H]21)C3(C)C |  |  | 1.3 µM | 0.93 µM | 7.50 | < 6.00 | 1.4
5 | CCCCCCOC(=O)N[C@H]([C@@H](O)C(=O)O[C@H]1C[C@@]2(O)[C@@H](OC(=O)c3ccccc3)[C@@H]3[C@]4(OC(C)=O)CO[C@@H]4C[C@H](O)[C@@]3(C)C(=O)[C@H](O)C(=C1C)C2(C)C)C(C)(C)C |  |  | 2.1 µM | 0.93 µM | 7.50 | 6.43 | 2.3
6 | CCC(C)(C)OC(=O)N[C@H]([C@@H](O)C(=O)O[C@H]1C[C@@]2(O)[C@@H](OC(=O)c3ccccc3)[C@@H]3[C@]4(OC(C)=O)CO[C@@H]4C[C@H](O)[C@@]3(C)C(=O)[C@H](O)C(=C1C)C2(C)C)C(C)(C)C | 0.026 mg/mL (≈ 32.4 µM) | 87 | 0.42 µM | 0.93 µM | 7.50 | 7.74 | 
7 | CC(=O)O[C@@]12CO[C@@H]1C[C@H](O)[C@@]1(C)C(=O)[C@H](O)C3=C(C)[C@@H](OC(=O)[C@H](O)[C@@H](NC(=O)NC(C)(C)C)C(C)(C)C)C[C@@](O)([C@@H](OC(=O)c4ccccc4)[C@H]21)C3(C)C | 0.029 mg/mL (≈ 36.9 µM) | 97 | 0.63 µM | 1.05 µM | 7.54 | 7.59 | 
8 | CC(=O)O[C@@]12CO[C@@H]1C[C@H](O)[C@@]1(C)C(=O)[C@H](O)C3=C(C)[C@@H](OC(=O)[C@H](O)[C@@H](NC(=O)CC(C)(C)C)C(C)(C)C)C[C@@](O)([C@@H](OC(=O)c4ccccc4)[C@H]21)C3(C)C | 0.026 mg/mL (≈ 33.1 µM) | 87 | 0.5 µM | 1.05 µM | 7.54 | 6.98 | 

Second part, led by results:

Row | solubility [1] | Ratio [4] | ED50 [5] | ED50 [6] | Structure (SMILES) | pEC50 [2] | pEC50 [3] | Ratio [7]
9 | 0.0014 mg/mL (≈ 1.74 µM) | 4.7 | 0.33 µM | 1.04 µM | CC(=O)O[C@@]12CO[C@@H]1C[C@H](O)[C@@]1(C)C(=O)[C@H](O)C3=C(C)[C@@H](OC(=O)[C@H](O)[C@@H](NC(=O)Nc4ccccc4)C(C)(C)C)C[C@@](O)([C@@H](OC(=O)c4ccccc4)[C@H]21)C3(C)C | 7.57 | 7.73 | 
10 |  |  | 1.35 µM | 1.05 µM | CC(=O)O[C@@]12CO[C@@H]1C[C@H](O)[C@@]1(C)C(=O)[C@H](O)C3=C(C)[C@@H](OC(=O)[C@H](O)[C@@H](NC(=O)C(C)(C)C)C(C)(C)C)C[C@@](O)([C@@H](OC(=O)c4ccccc4)[C@H]21)C3(C)C | 7.54 | 6.03 | 1.3
11 | 0.005 mg/mL | 17 | 0.51 µM | 1.14 µM | CC(=O)O[C@@]12CO[C@@H]1C[C@H](O)[C@@]1(C)C(=O)[C@H](O)C3=C(C)[C@@H](OC(=O)[C@H](O)[C@@H](NC(=O)OC(C)(C)C)c4ccccc4)C[C@@](O)([C@@H](OC(=O)c4ccccc4)[C@H]21)C3(C)C.O.O.O [DOCETAXEL] | 7.57 | 7.96 | 0.45
12 | 0.0028 mg/mL (≈ 3.54 µM) | 9.3 | 1.7 µM | 0.93 µM | CC(=O)O[C@@]12CO[C@@H]1C[C@H](O)[C@@]1(C)C(=O)[C@H](O)C3=C(C)[C@@H](OC(=O)[C@H](O)[C@@H](NC(=O)c4ccccc4)C(C)(C)C)C[C@@](O)([C@@H](OC(=O)c4ccccc4)[C@H]21)C3(C)C |  |  | 
13 | 0.0003 mg/mL (≈ 0.351 µM) | 1 |  |  | CC(=O)O[C@H]1C(=O)[C@@]2(C)[C@H]([C@H](OC(=O)c3ccccc3)[C@]3(O)C[C@H](OC(=O)[C@H](O)[C@@H](NC(=O)c4ccccc4)c4ccccc4)C(C)=C1C3(C)C)[C@]1(OC(C)=O)CO[C@@H]1C[C@@H]2O [PACLITAXEL] |  |  | 
14 | 0.027 mg/mL (≈ 34.3 µM) | 90 | 0.8 µM | 0.93 µM | CCCCOC(=O)N[C@H]([C@@H](O)C(=O)O[C@H]1C[C@@]2(O)[C@@H](OC(=O)c3ccccc3)[C@@H]3[C@]4(OC(C)=O)CO[C@@H]4C[C@H](O)[C@@]3(C)C(=O)[C@H](O)C(=C1C)C2(C)C)C(C)(C)C | 7.50 | 7.19 | 
